Hits are enriched below; roughly 3.2% of the tested compounds scored in any of these assays.
JMJD2C inh: inhibitors of human GASC-1 (JMJD2C) demethylase. Q9H3R0. GST-JMJD2C(1-420) H3K9me3 demethylation, DELFIA europium. inhibition, % at 2.35 µM. 0.069% of 330,000 active. AID 2099;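 active means more than half of a compound's replicate wells show inhibition beyond 50%, single wells judged on their own value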;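 further: signal counts dimethyl H3K9 product captured on neutravidin plate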
Target sequence (Q9H3R0 1-420 limits assumed): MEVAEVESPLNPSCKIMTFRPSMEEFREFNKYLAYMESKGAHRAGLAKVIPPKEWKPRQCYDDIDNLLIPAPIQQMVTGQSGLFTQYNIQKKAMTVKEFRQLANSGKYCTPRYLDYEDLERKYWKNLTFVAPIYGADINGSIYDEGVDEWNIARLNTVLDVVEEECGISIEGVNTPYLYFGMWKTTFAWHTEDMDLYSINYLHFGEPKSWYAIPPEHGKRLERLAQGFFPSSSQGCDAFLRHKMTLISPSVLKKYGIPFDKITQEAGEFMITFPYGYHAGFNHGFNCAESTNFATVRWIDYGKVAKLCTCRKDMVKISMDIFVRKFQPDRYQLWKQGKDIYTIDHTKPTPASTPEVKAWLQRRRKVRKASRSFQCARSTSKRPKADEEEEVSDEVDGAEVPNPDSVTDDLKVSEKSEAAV
SMARCA2 act: increases SMARCA2 function in MMTV reporter cells; AID 652017; MG213 cells, MMTV-luciferase reporter, dexamethasone, overnight; activation, % at 9.1 µM; 1% of 370,000 active; in the data active means activation above about 7.8%
DAX1 inh-1: inhibits human nuclear receptor DAX1 | HEK293 Gal4-DAX1 luciferase reporter, luminescence | inhibition, % at 6.75 µM | 0.99% of 340,000 active;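 active means inhibition above the mean over all tested compounds plus 3 SD, cut at about 4.2% in these data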;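 further: inhibition shows as a rise in luminescence from relieved DAX1 repression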
Target sequence (P51843 207-470 limits assumed): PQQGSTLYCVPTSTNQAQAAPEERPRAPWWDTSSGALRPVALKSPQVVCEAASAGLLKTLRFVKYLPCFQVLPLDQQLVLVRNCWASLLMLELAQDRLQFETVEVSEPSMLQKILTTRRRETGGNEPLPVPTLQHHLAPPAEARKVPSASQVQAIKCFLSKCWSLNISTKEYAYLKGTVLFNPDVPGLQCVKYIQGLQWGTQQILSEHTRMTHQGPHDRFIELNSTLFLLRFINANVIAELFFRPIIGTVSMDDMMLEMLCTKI
NR2E3 ag-1: agonists of human NR2E3 nuclear receptor | 0.35% of 360,000 active | inhibition of corepressor binding, % at 3.98 µM | CHO-S Gal4-NCOR/VP16-NR2E3 two-hybrid, luciferase;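 active means inhibition above the mean of all tested compounds plus 3 SD, cut at about 70% in these data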;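 further: higher means lower luciferase signal from less NR2E3 corepressor binding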
DAX1 inh-2: blocks DAX1 repression of SF-1 activated StAR promoter. HEK293T StAR-luciferase reporter, SF-1/DAX-1 repression relief. inhibition, % at 6.8 µM. 1.1% of 370,000 active. AID 652010;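 active means inhibition above the mean over all tested compounds plus 3 SD, cut at about 3.6% in these data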;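 further: higher inhibition means more luminescence from relief of DAX-1 repression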
NR2E3 ag-2: activates human photoreceptor nuclear receptor NR2E3. Q9Y5X4. GST-NR2E3/biotin-RetCOR TR-FRET, 1536-well. inhibition of corepressor binding, % at 4.78 µM. 0.12% of 320,000 active. AID 2300;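 active means percent inhibition above the cutoff of mean plus 3 SD of all tested compounds, set per screening campaign, cut at about 20% in these data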
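Format: 1536-well format; test system: GST-NR2E3 and biotin-RetCOR proteins; read-out basis: percent inhibition of TR-FRET ratio; timing: 5 h incubation at 4 °C; detection: time-resolved FRET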
DAX1 conf: confirmation of human DAX1 (NR0B1) inhibitors; shares compounds with DAX1 inh-2; HEK293T StAR-promoter luciferase reporter, SF-1/DAX-1 repression; inhibition, % at 6.8 µM; 87% of 2,400 active;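 active means inhibition above the average of every tested compound plus 3 SD, cut at about 3.8% in these data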;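 further: active compounds raise luminescence by relieving repression of the StAR reporter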
SF1 AF2mut Luc: nonselective inhibitor or artifact in SF-1 mutant DAX1 counter-screen; inhibition, % at 6.8 µM; shares compounds with DAX1 inh-2; 78% of 2,400 active; HEK293 StAR-luciferase, SF-1 AF2 mutant, luminescence;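 active means inhibition above the mean of all tested compounds plus 3 SD, cut at about 3% in these data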
SMARCA2 act conf: SMARCA2 activation, confirmation screen. shares compounds with SMARCA2 act. MG213 cells, MMTV-luciferase with dexamethasone, luminescence, overnight; MG213 cells expressing E1A, Rb sequestered; DMSO wells 0%, reference activator 100%. activation, % at 9.1 µM. 30% of 3,500 active. AID 652260;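 active means activation above its plate's cutoff, the mean activation of tested wells plus 3 SD, cut at about 7.9% in these data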
GAL4-VP16 Luc: activates GAL4-VP16 luciferase, flagging SMARCA2 activator hits. AID 686939. shares compounds with SMARCA2 act. 41% of 3,500 active. activation, % at 9.1 µM. HEK293 GAL4-VP16 pG5luc reporter, luciferase luminescence; scaled: DMSO wells 0%, SAHA wells 100%;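 active means activation above the solvent-only control well mean plus 3 SD, averaged across control plates, cut at about 5.2% in these data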
A number is an active result; n = inactive; x = no result given.

SMILES	JMJD2C inh	SMARCA2 act	DAX1 inh-1	NR2E3 ag-1	DAX1 inh-2	NR2E3 ag-2	DAX1 conf	SF1 AF2mut Luc	others
CCOC(=O)Cn1c(C(=O)OCC)cc2sccc21	n	n	n	n	n	n	x	x
COCCn1c(/C=C/c2ccccc2)nc2ccccc21	n	9.2	n	n	9.8	n	9.7	3.5	SMARCA2 act conf=n;GAL4-VP16 Luc=13.4
CC1CCC(NC(=O)c2nn(C)c(=O)c3ccccc23)CC1 (stereo not drawn)	x	n	n	n	n	x	x	x
COc1ccc2sc(N(CCCN(C)C)C(=O)c3nc4ccccc4s3)nc2c1	n	n	n	n	n	n	x	x
Cc1ccc(C(=O)NNC(=S)NC(=O)COc2ccccc2)cc1	n	n	n	n	n	n	x	x
Cc1ccc(C(=O)Nc2ccc3c(c2)CCC3)cc1	n	n	n	n	4.6	n	6.0	4.2
O=C(Nc1nc2ccccc2s1)NC1CCCCC1	n	n	7.1	n	6.1	n	10	6.0
NC(=O)c1ccccc1N/C=C/C(=O)c1ccccc1	n	8.0	n	n	5.8	n	12	5.4	SMARCA2 act conf=11;GAL4-VP16 Luc=9.8
Cc1ccc(NC(=O)Nc2ccc3c(c2)OCO3)c(OC(F)F)c1	n	8.5	n	n	5.7	x	9.1	7.1	SMARCA2 act conf=9.0;GAL4-VP16 Luc=9.4
Cc1ccc(-c2nc3ccc(C)cn3c2CC2CCCCC2)cc1	x	8.1	x	n	7.2	x	3.8	3.2	SMARCA2 act conf=n;GAL4-VP16 Luc=5.1
Cc1cc2oc(C(=O)Nc3nonc3C)c(C)c2cc1C	n	8.9	n	n	7.8	n	13	7.2	SMARCA2 act conf=n;GAL4-VP16 Luc=11
O=C(/C=C/c1ccc2c(c1)OCO2)Nc1cccnc1	n	13.1	n	n	11.1	n	13.9	4.5	SMARCA2 act conf=n;GAL4-VP16 Luc=5.6
CC1CCN(c2nc3ccc(C(=O)NCCCN4CCCCC4)cc3s2)CC1	n	12	n	n	5.9	n	12	7.2	SMARCA2 act conf=n;GAL4-VP16 Luc=17
Cc1ccnc2nc(C(=O)Nc3ccc4c(c3)OCO4)nn12	n	n	n	n	4.6	n	8.9	5.2
COC(=O)[C@]1(C)CN(C(=O)OC(C)(C)C)C2=C1C(=O)C[C@](C)(C(=O)OC(C)(C)C)C2	x	n	x	x	n	x	x	x
CC(=O)c1c(C(C)=O)c(C)n(-c2ccc(C(=O)O)cc2)c1C	n	n	n	n	n	n	x	x
Cc1ccc(NC(=O)Nc2ccc3c(c2)[C@]2(CC(=O)N(CC(C)C)C2c2ccccc2)C(=O)N3C)cc1Cl (stereo partly drawn)	x	n	x	x	n	x	x	x
COc1ccc(N2C(=O)NC(NS(=O)(=O)c3ccccc3)(C(F)(F)F)C2=O)cc1 (stereo not drawn)	n	n	n	n	n	n	x	x
O=C(NCCc1ccccc1)OCc1cn(Cc2ccc(F)c(F)c2)nn1	x	n	x	x	n	x	x	x
COC(=O)c1cccc(Cn2ccc3ccc(-c4ccc5ccn(C(=O)c6ccccc6)c5c4)cc32)c1	x	n	x	x	n	x	x	x
COc1ccc(-c2nc3ccccc3s2)cc1NC(C)=O	n	9.7	n	n	8.9	n	8.2	4.0	SMARCA2 act conf=n;GAL4-VP16 Luc=14
COC(=O)[C@]12C[C@H](CC(=O)N3CCCC3)C(=O)N(Cc3ccc(Cl)cc3Cl)C1=C[C@H](C1CCCC1)O[C@@H]2C	x	n	x	x	n	x	x	x
O=C(CSc1ncnc2ccccc12)Nc1ccc2c(c1)OCCO2	n	n	n	n	n	n	x	x
Cc1ccccc1NC(=O)C1CCCN1S(=O)(=O)c1cccnc1 (stereo not drawn)	x	n	x	x	n	x	x	x
Cc1ccc(NC(=O)/C(Cl)=C\c2ccccc2)cc1	n	n	n	n	6.5	n	18	8.1
SMILES	JMJD2C inh	SMARCA2 act	DAX1 inh-1	NR2E3 ag-1	DAX1 inh-2	NR2E3 ag-2	DAX1 conf	SF1 AF2mut Luc	others
CC(=O)c1cc(C#N)c(SCC(=O)O)nc1C	n	n	n	n	n	n	x	x
CCN1CCN(c2ccc(NC(=O)c3ccco3)cc2)CC1	n	8.3	n	n	8.0	n	4.9	5.4	SMARCA2 act conf=n;GAL4-VP16 Luc=n
CCN1CCN(c2ccc(NC(=O)c3cc4ccccc4cc3OC)cc2C)CC1	x	12	n	n	5.1	n	7.0	3.1	SMARCA2 act conf=8.1;GAL4-VP16 Luc=13
COc1cc(CC2COC(=O)C2Cc2ccc(O)c(OC)c2)ccc1O (stereo not drawn)	x	n	x	x	n	x	x	x
Cn1c(/C=C/c2ccccc2)nc2ccccc21	n	8.9	n	n	4.6	n	6.6	n	SMARCA2 act conf=n;GAL4-VP16 Luc=7.8
CCN(CC)C(=O)CC[C@@H]1CC[C@]2(CCCN(Cc3ccccc3)C2)O1	x	n	x	x	n	x	x	x
CN(CCO)c1c2c(nc3cc(-c4cccc(F)c4)nn13)CCCC2	n	13.4	n	n	6.4	n	10.4	4.0	SMARCA2 act conf=11.2;GAL4-VP16 Luc=18.4
COc1ccc(NC(=O)c2oc3ccccc3c2C)cn1	n	9.8	n	n	6.4	n	6.1	6.2	SMARCA2 act conf=9.7;GAL4-VP16 Luc=5.4
COc1ccc(Nc2nc(C)c(C(C)=O)s2)cc1	x	8.2	x	n	4.9	x	5.1	4.6	SMARCA2 act conf=n;GAL4-VP16 Luc=10
Cc1cc(C(=O)N/N=C/c2cn(C)nc2C)c2ccccc2n1	n	n	n	n	n	n	x	x
COC(=O)c1sc2ccccc2c1N	n	n	n	n	n	n	x	x
Cc1ccc(-c2nc3ccc(Cl)cn3c2Cc2cccc(F)c2)cc1	x	n	x	n	6.5	x	9.7	4.9
N#CCC[C@H]1CC[C@]2(CCCN(c3ccccc3)C2)O1	x	n	x	x	n	x	x	x
O=C(NNCc1ccccc1)c1ccccn1	x	14.6	n	n	7.8	x	9.2	4.7	SMARCA2 act conf=n;GAL4-VP16 Luc=16.1
C[C@@H]1COc2cc(Br)ccc2S(=O)(=O)N1Cc1cn(Cc2ccc(F)cc2)nn1	x	n	x	x	n	x	x	x
Cc1ccc2c(CN(C)Cc3ccccc3)cc(=O)oc2c1	x	11	x	n	6.8	x	6.0	n	SMARCA2 act conf=12;GAL4-VP16 Luc=11
COc1ccc(CNCCNC(=O)c2nonc2N)cc1OC	n	n	n	n	n	n	x	x
O=C(CNC(=O)c1ccc(Cl)cc1)NNC(=O)c1ccc(Br)cc1	n	n	n	n	n	x	x	x
Cc1ccc(/C=C/c2nc3ccccc3c(=O)[nH]2)cc1	n	8.7	n	n	5.8	n	14	4.2	SMARCA2 act conf=9.6;GAL4-VP16 Luc=5.8
